Results from ChEMBL document CHEMBL5154915 (J Med Chem, 2022).
The source made the active and inactive calls. The calls are words filed in the database; no cut-off is given here.

Key:
[1] = Acute toxicity in iv dosed Albino Swiss CD-1 mouse assessed as lethal dose after 24 hrs; type: organism-based; conditions: in vivo
In short: (§1)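 Male Albino Swiss CD-1 mice received compound in saline. Intravenous doses were 100, 200, 250, 275 and 300 mg/kg (1–4 mice per group). Oral doses were 100, 200, 400, 600 and 800 mg/kg (4 per group). Vehicle-only controls were included.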

Rattus norvegicus [2] = test: Hemodynamic activity in STZ-induced diabetic cardiomyopathy Sprague-Dawley rat model assessed as effect on systolic index by measuring fractional shortening at 0.2 mg/kg/min, iv for 15 to 30 mins measured after 10 mins of treatment by tissue doppler imaging method; type: functional, organism-based; conditions: time lower […], time upper 40.0 min
In short: (§2)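 Male Sprague Dawley rats (150–175 g) were made diabetic with STZ 50 mg/kg i.v. in citrate buffer; fasting glycaemia >290 mg/dL at 1 week qualified. They were studied 8 weeks after STZ under urethane 1.25 g/kg i.p. Transthoracic echo with pulsed Doppler and TDI was taken before, at 15 and 30 min during i.v. infusion at 0.2 mg/kg/min, and 10 min after stopping. N = 13; one-way RM ANOVA.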

Rattus norvegicus [3] = test: Hemodynamic activity in STZ-induced diabetic cardiomyopathy Sprague-Dawley rat model assessed as transmitral doppler flow index by measuring shortening in DT wave at 0.2 mg/kg/min, iv for 15 to 30 mins measured after 10 mins of treatment by tissue doppler imaging method; type: functional, organism-based; conditions: time lower […], time upper 40.0 min; in short: as §2
Cavia porcellus [4] = species on record: Cavia porcellus; test: Activation of SERCA2a activity in guinea pig heart sarcoplasmic reticulum microsomal fraction assessed as increase in SERCA2a-Ca2+ affinity by measuring Kd of calcium at 10 to 100 nM preincubated for 5 mins followed by addition of 32-P-ATP measured after 15 mins; type: subcellular; conditions: filed as activator, dose 10-100 nM, time 20.0 min
In short: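 Cardiac SR microsomes were prepared from healthy guinea pig hearts and contain SERCA2a plus PLN. Compounds were tested at 10 and 100 nM. ATPase was measured as 32P-ATP release at 37 °C, taking the cyclopiazonic acid (10 μM)-sensitive part, across Ca2+ 100–1500 nM. KdCa and Vmax were derived by curve fitting. N = 4–11; one-way RM ANOVA with Tukey or paired t-test.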

Cavia porcellus [5] = species on record: Cavia porcellus; test: Activation of SERCA1 activity in guinea pig skeletal muscle microsome from hind leg assessed as increase in SERCA1-Ca2+ affinity by measuring Kd of calcium at 30 to 1000 nM preincubated for 5 mins followed by addition of 32-P-ATP measured after 15 mins in presence of PLN (1-12) relative to control; type: microsomes; conditions: dose 30-1000 nM, time 20.0 min
Cavia porcellus [6] = species on record: Cavia porcellus; test: Activation of SERCA1 activity in guinea pig skeletal muscle microsome from hind leg assessed as increase in SERCA1-Ca2+ affinity by measuring reversal of PLN (1-12)-induced shift in dissociation of calcium; type: microsomes; conditions: filed as activator, dose 30-1000 nM, DDE = dose-dependent effect
[7] = Inhibition of NA+/K+ ATPase activity in STZ-induced diabetic rat left ventricular myocytes assessed as inhibition of NA+/K+ ATPase current at 20 to 100 uM for 30 min; type: toxicity, cell-based; conditions: ventricular myocyte, 0.5 h, dose 20-100 µM
[8] = Acute toxicity in Albino Swiss CD-1 mouse assessed as prostration at 100 to 800 mg/kg, po or 100 to 300 mg/kg, iv after 24 hrs; type: organism-based; conditions: in vivo, dose 100-800 mg/kg; in short: as §1
[9] = Acute toxicity in Albino Swiss CD-1 mouse assessed as gasping at 100 to 800 mg/kg, po or 100 to 300 mg/kg, iv after 24 hrs; type: organism-based; conditions: in vivo, dose 100-800 mg/kg; in short: as §1
[10] = Acute toxicity in Albino Swiss CD-1 mouse assessed as convulsions at 100 to 800 mg/kg, po or 100 to 300 mg/kg, iv after 24 hrs; type: organism-based; conditions: in vivo, dose 100-800 mg/kg; in short: as §1
Rattus norvegicus [11] = test: Hemodynamic activity in STZ-induced diabetic cardiomyopathy Sprague-Dawley rat model assessed as transmitral doppler flow index by measuring increasing in E and A waves at 0.2 mg/kg/min, iv for 15 to 30 mins measured after 10 mins of treatment by tissue doppler imaging method; type: functional, organism-based; conditions: time lower […], time upper 40.0 min; in short: as §2
Rattus norvegicus [12] = test: Hemodynamic activity in STZ-induced diabetic cardiomyopathy Sprague-Dawley rat model assessed as transmitral doppler flow index by measuring increase in protodiastolic TDI relaxation velocity at 0.2 mg/kg/min, iv for 15 to 30 mins measured after 10 mins of treatment by tissue doppler imaging method; type: functional, organism-based; conditions: time lower […], time upper 40.0 min; in short: as §2
Rattus norvegicus [13] = test: Hemodynamic activity in STZ-induced diabetic cardiomyopathy Sprague-Dawley rat model assessed as transmitral doppler flow index by measuring increase in telediastolic TDI relaxation velocity at 0.2 mg/kg/min, iv for 15 to 30 mins measured after 10 mins of treatment by tissue doppler imaging method; type: functional, organism-based; conditions: time lower […], time upper 40.0 min; in short: as §2
Rattus norvegicus [14] = test: Hemodynamic activity in STZ-induced diabetic cardiomyopathy Sprague-Dawley rat model assessed as increased cardiac output at 0.2 mg/kg/min, iv for 15 to 30 mins measured after 10 mins of treatment by tissue doppler imaging method; type: functional, organism-based; conditions: time lower […], time upper 40.0 min; in short: as §2
Rattus norvegicus [15] = test: Hemodynamic activity in STZ-induced diabetic cardiomyopathy Sprague-Dawley rat model assessed as effect on heart rate at 0.2 mg/kg/min, iv for 15 to 30 mins measured after 10 mins of treatment by tissue doppler imaging method; type: functional, organism-based; conditions: time lower […], time upper 40.0 min; in short: as §2
Rattus norvegicus [16] = test: Hemodynamic activity in STZ-induced diabetic cardiomyopathy Sprague-Dawley rat model assessed as effect on systolic TDI velocity at 0.2 mg/kg/min, iv for 15 to 30 mins measured after 10 mins of treatment by tissue doppler imaging method; type: functional, organism-based; conditions: time lower […], time upper 40.0 min; in short: as §2
Rattus norvegicus [17] = test: Hemodynamic activity in STZ-induced diabetic cardiomyopathy Sprague-Dawley rat model assessed as effect on left ventricular end-systolic diameter at 0.2 mg/kg/min, iv for 15 to 30 mins measured after 10 mins of treatment by tissue doppler imaging method; type: functional, organism-based; conditions: time lower […], time upper 40.0 min; in short: as §2
Cavia porcellus [18] = species on record: Cavia porcellus; test: Activation of SERCA2a activity in guinea pig heart sarcoplasmic reticulum microsomal fraction assessed as increase in SERCA2a-Ca2+ affinity by measuring Kd of calcium at 100 nM preincubated for 5 mins followed by addition of 32-P-ATP measured after 15 mins relative to control; type: subcellular; conditions: time 20.0 min
In short: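 Cardiac SR microsomes were prepared from healthy guinea pig hearts and contain SERCA2a plus PLN. Compounds were tested at 10 and 100 nM. KdCa and Vmax were derived by curve fitting. N = 4–11; one-way RM ANOVA with Tukey or paired t-test.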

Na+/K+ ATPase alpha 1 = Na+/K+ ATPase alpha 1 (Canis lupus familiaris, UniProt P50997); test: Inhibition of Beagle dog kidney NA+/K+ ATPase alpha 1 by measuring 32P-ATP hydrolysis at 0.0001 M preincubated for 10 mins followed by addition of 32P-ATP measured after 15 mins; type: toxicity; conditions: dog kidney Na+/K+ ATPase alpha 1, probe 32P-ATP, time 25 min
In short: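 Na+/K+ ATPase-α1 was purified from dog kidney (specific activity 14 μmol/min/mg protein). Compounds were tested from 10–9 to 10–4 M. Activity is the ouabain (1 mM)-sensitive part of total 32P-ATP release at 37 °C. N = 2.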

[19] = Acute toxicity in po dosed Albino Swiss CD-1 mouse assessed as lethal dose after 24 hrs; type: organism-based; conditions: in vivo; in short: as §1

In the case of `C[C@]12CC/C(=N\OCC(=O)O)C[C@@H]1[C@H](O)C[C@@H]1[C@@H]2CC[C@]2(C)C(=O)CC[C@@H]12`, the LD50 at 24 h [1] is reported as > 250 mg/kg.
With `C[C@]12CC[C@H](CCCC(=O)O)C[C@@H]1[C@@H](O)C[C@@H]1[C@@H]2CC[C@]2(C)C(=O)CC[C@@H]12` the Activity (Rattus norvegicus [2]) was “Active”, the Activity (Rattus norvegicus [3]) was “Active” and the Activity (Cavia porcellus [4]) was “Active”. The Activity (Cavia porcellus [5]) was 23%, the Activity (Cavia porcellus [6]) was “Dde” and the “inhibition (INH)” value [7] was “Active”. For the same compound, the Activity [8] was “Non-Toxic”, the Activity [9] was “Non-Toxic” and the Activity [10] was “Non-Toxic”. For the same compound, the Activity (Rattus norvegicus [11]) was “Active”, the Activity (Rattus norvegicus [12]) was “Active” and the Activity (Rattus norvegicus [13]) was “Active”. The Activity (Rattus norvegicus [14]) was “Active”, the Activity (Rattus norvegicus [15]) was “Active” and the Activity (Rattus norvegicus [16]) was “Active”. The Activity (Rattus norvegicus [17]) was “Active”.
For `CCOC(=O)CCCCC[C@H]1CC[C@@]2(C)[C@H](C1)[C@@H](O)C[C@@H]1[C@@H]2CC[C@]2(C)C(=O)CC[C@@H]12`, the Activity (Cavia porcellus [4]) was “Active” and the Activity (Cavia porcellus [18]) was -26%.
Compound `C[C@]12CC[C@H](CC(=O)O)C[C@@H]1[C@H](O)C[C@@H]1[C@@H]2CC[C@]2(C)C(=O)CC[C@@H]12` has an inhibition at […], 100 µM (Na+/K+ ATPase alpha 1) of -55%.
In the case of `C[C@]12CC[C@H](CC(=O)O)C[C@@H]1[C@@H](O)C[C@@H]1[C@@H]2CC[C@]2(C)C(=O)CC[C@@H]12`, the Activity (Cavia porcellus [4]) is reported as “Active”, the Activity (Cavia porcellus [18]) is reported as -26% and the Activity (Cavia porcellus [5]) is reported as 23%. The Activity (Cavia porcellus [6]) was “Dde”.
With `CCOC(=O)CCC[C@H]1CC[C@@]2(C)[C@H](C1)[C@@H](O)C[C@@H]1[C@@H]2CC[C@]2(C)C(=O)CC[C@@H]12` the Activity (Cavia porcellus [4]) was “Active” and the Activity (Cavia porcellus [18]) was -26%.
With `C[C@]12CC[C@H](CCCCCC(=O)O)C[C@@H]1[C@@H](O)C[C@@H]1[C@@H]2CC[C@]2(C)C(=O)CC[C@@H]12` the Activity (Cavia porcellus [4]) was “Active” and the Activity (Cavia porcellus [18]) was -26%.
For `C[C@]12CC/C(=C\CCC(=O)O)C[C@@H]1[C@@H](O)C[C@@H]1[C@@H]2CC[C@]2(C)C(=O)CC[C@@H]12`, the Activity (Cavia porcellus [4]) was “Active” and the Activity (Cavia porcellus [18]) was -26%.
In the case of `CCOC(=O)C[C@H]1CC[C@@]2(C)[C@H](C1)[C@@H](O)C[C@@H]1[C@@H]2CC[C@]2(C)C(=O)CC[C@@H]12`, the Activity (Cavia porcellus [4]) is reported as “Active”.
`C[C@]12CC/C(=C\CCC(=O)O)C[C@@H]1[C@H](O)C[C@@H]1[C@@H]2CC[C@]2(C)C(=O)CC[C@@H]12` gave an inhibition at […], 100 µM (Na+/K+ ATPase alpha 1) of -62%.
In the case of `C[C@]12CC[C@H](CCCC(=O)O)C[C@@H]1[C@H](O)C[C@@H]1[C@@H]2CC[C@]2(C)C(=O)CC[C@@H]12`, the Activity (Cavia porcellus [4]) is reported as “Active”.
Work on `C[C@]12CCC(=NOCCN)C[C@@H]1C(=O)C[C@@H]1[C@@H]2CC[C@]2(C)C(=O)CC[C@@H]12` (mixture of isomers) yielded an LD50 at 24 h [19] of 200 mg/kg.
